Results as given in ChEMBL document CHEMBL1151755, “Crystal structure of the peroxisome proliferator-activated receptor gamma (PPARgamma) ligand binding domain complexed with a novel partial agonist: a new region of the hydrophobic pocket could be exploited for drug design” (J Med Chem, 2008).
Calls of active or inactive are those of the source. No cut-off for these calls is given here.

Tests used:
[1] = target: T1, Retinoic acid receptor alpha (Homo sapiens) (UniProt P10276); assay: Increase in transcriptional activity of RARalpha ligand binding domain expressed in human Hep G2 cells co-transfected with Gal4-DBD by luciferase reporter gene assay; type: cell-based; conditions: HepG2
T1 sequence (whole entry): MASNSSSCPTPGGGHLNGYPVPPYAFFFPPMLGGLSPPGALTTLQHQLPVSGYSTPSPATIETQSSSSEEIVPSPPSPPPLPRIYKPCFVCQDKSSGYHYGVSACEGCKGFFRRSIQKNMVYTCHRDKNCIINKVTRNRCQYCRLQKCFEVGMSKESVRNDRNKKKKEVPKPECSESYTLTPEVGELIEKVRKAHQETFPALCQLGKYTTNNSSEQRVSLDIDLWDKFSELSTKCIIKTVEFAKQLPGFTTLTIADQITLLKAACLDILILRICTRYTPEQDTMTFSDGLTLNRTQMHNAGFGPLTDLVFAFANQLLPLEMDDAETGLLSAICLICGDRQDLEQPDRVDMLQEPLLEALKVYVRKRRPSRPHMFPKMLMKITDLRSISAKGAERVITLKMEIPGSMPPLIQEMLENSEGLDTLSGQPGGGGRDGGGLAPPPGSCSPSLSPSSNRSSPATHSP
Outline: (§1)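 HepG2 cells transfected for 4 h by calcium phosphate coprecipitation with 100 ng pGal4UAS-luciferase, 50 ng Gal4-LBD receptor vector and 300 ng CMV-β-galactosidase plasmid for normalization. Cells were washed in PBS, then refed with serum-free DMEM/F-12 containing penicillin/streptomycin and compound or 0.1% ethanol vehicle for 20 h. Luciferase read-out was normalized to β-galactosidase. Experiments were repeated at least three times.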

[2] = target: T2, Thyroid hormone receptor alpha (Homo sapiens) (UniProt P10827); assay: Increase in transcriptional activity of TRalpha ligand binding domain expressed in human Hep G2 cells co-transfected with Gal4-DBD by luciferase reporter gene assay; type: cell-based; conditions: HepG2; outline: as §1
T2 sequence (whole entry): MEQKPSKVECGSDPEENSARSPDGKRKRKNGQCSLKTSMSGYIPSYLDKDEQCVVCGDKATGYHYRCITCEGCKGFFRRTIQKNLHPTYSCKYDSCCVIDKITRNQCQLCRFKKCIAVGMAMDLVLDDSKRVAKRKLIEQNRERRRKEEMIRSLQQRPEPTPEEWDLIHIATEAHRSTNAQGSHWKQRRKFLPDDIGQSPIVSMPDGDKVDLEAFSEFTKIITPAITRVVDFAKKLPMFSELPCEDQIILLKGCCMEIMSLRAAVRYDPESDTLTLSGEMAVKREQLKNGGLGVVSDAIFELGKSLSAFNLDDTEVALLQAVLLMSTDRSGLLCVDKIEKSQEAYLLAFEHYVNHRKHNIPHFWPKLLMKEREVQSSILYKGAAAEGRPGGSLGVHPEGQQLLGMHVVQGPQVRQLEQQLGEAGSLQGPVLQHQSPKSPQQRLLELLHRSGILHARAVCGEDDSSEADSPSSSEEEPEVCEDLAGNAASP

[3] = target: T3, Retinoic acid receptor RXR-alpha (Homo sapiens) (UniProt P19793); assay: Increase in transcriptional activity of RXRalpha ligand binding domain expressed in human Hep G2 cells co-transfected with Gal4-DBD by luciferase reporter gene assay; type: cell-based; conditions: HepG2; outline: as §1
T3 sequence (whole entry): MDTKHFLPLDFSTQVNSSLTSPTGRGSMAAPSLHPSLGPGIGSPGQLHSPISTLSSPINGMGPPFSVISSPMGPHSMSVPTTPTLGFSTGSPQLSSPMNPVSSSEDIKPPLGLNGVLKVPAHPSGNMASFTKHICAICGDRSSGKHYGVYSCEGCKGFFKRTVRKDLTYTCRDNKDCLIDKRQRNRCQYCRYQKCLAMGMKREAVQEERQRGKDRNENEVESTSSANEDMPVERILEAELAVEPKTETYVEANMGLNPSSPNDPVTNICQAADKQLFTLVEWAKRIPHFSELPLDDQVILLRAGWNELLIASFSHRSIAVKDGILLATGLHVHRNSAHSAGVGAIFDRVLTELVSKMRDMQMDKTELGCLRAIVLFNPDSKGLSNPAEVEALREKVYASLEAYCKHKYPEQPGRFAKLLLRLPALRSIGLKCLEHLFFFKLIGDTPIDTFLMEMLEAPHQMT

[4] = target: T4, Peroxisome proliferator-activated receptor alpha (Mus musculus, UniProt P23204); assay: (§2) Agonist activity at mouse PPARalpha ligand binding domain expressed in human Hep G2 cells co-transfected with Gal4-DBD by luciferase reporter gene assay; type: cell-based, HepG2
T4 sequence (P23204 whole entry): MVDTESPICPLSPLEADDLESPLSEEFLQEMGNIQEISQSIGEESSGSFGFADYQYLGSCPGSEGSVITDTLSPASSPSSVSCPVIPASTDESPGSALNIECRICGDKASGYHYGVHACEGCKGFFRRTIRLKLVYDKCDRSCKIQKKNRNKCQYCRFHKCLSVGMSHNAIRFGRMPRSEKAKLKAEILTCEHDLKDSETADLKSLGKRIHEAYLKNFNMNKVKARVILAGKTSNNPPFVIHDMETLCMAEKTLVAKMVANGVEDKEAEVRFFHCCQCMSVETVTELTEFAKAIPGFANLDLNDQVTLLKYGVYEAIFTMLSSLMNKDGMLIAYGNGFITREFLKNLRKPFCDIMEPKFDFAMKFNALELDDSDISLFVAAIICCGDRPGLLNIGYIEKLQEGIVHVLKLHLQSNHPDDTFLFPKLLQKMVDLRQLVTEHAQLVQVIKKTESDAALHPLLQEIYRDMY

[5] = target: T5, Oxysterols receptor LXR-beta (Homo sapiens) (UniProt P55055); assay: Increase in transcriptional activity of LXRbeta ligand binding domain expressed in human Hep G2 cells co-transfected with Gal4-DBD by luciferase reporter gene assay; type: cell-based; conditions: HepG2; outline: as §1
T5 sequence (whole entry): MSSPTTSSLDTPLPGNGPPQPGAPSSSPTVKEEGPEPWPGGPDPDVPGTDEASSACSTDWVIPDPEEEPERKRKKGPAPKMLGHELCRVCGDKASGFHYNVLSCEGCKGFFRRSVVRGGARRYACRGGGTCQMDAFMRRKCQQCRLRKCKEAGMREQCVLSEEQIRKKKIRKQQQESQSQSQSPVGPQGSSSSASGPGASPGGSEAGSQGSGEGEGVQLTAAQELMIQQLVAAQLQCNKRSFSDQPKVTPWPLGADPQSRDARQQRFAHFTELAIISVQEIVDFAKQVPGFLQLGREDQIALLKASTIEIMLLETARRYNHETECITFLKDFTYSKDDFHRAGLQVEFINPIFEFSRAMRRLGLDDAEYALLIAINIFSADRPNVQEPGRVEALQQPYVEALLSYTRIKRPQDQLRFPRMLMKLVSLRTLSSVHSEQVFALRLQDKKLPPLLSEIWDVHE

HepG2 = assay: Increase in transcriptional activity of ROR ligand binding domain expressed in human Hep G2 cells co-transfected with Gal4-DBD by luciferase reporter gene assay; type: cell-based; outline: as §1
[6] = target: Nuclear receptor subfamily 4 group A member 2 (Homo sapiens) (UniProt P43354); assay: Increase in transcriptional activity of Nurr1 ligand binding domain expressed in human Hep G2 cells co-transfected with Gal4-DBD by luciferase reporter gene assay; type: cell-based; conditions: HepG2; outline: as §1
Sequence of Nuclear receptor subfamily 4 group A member 2 (Homo sapiens) (P43354 whole entry, the tested form may be a part): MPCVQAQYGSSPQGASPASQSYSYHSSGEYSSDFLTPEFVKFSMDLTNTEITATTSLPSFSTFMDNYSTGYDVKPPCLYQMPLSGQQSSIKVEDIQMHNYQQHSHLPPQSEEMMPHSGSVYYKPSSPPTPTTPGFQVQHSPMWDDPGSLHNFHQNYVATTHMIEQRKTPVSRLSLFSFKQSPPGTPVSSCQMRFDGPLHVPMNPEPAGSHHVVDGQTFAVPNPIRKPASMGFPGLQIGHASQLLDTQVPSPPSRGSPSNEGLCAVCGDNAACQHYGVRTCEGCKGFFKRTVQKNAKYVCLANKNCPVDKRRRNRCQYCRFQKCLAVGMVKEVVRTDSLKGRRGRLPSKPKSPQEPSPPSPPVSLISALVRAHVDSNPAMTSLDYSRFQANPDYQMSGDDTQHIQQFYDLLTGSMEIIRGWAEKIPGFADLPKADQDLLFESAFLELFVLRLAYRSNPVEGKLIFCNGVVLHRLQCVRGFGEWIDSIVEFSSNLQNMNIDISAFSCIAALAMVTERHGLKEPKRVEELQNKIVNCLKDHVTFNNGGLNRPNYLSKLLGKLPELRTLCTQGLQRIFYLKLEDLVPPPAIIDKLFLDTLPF

[7] = target: T6, Peroxisome proliferator-activated receptor alpha (Mus musculus) (UniProt P23204); assay: as §2; type: cell-based; conditions: HepG2
T6 sequence (whole entry): T4 sequence (P23204 whole entry)

Structure (SMILES)	Activity [1]	Activity [2]	Activity [3]	EC50 [4]	Activity [5]	Activity (HepG2)	Activity [6]	Activity [7]
O=C(O)[C@H](Cc1ccccc1)Oc1ccc(-c2ccccc2)cc1	inactive	inactive	inactive	260 nM	inactive	inactive	inactive	–
O=C(O)[C@@H](Cc1ccccc1)Oc1ccc(-c2ccccc2)cc1	inactive	inactive	inactive	–	inactive	–	inactive	inactive
